Experimental data taken from ChEMBL document CHEMBL1687781, “Comparative biochemical and computational study of the role of naturally occurring mutations at Ambler positions 104 and 170 in GES β-lactamases” (Antimicrob Agents Chemother, 2010).
In brackets after ≈: the same amount, converted by molar mass.

Experiments:
[1] = Activity of Beta-lactamase GES-1 E104, G170 mutant
Method in brief: (§1)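 Purified GES enzymes, released by mild sonication in 20 mM Tris pH 8.0, then Q-Sepharose and S-Sepharose chromatography, >95% pure by SDS-PAGE, in 50 mM KPi pH 7.6. Protein measured by Bradford. β-Lactam substrates hydrolysed at various concentrations, 25°C, in 50 mM NaCl, 50 mM MOPS pH 7.0.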

[2] = Activity of Beta-lactamase GES-7 K104, G170 mutant; method in brief: as §1
[3] = Activity of Beta-lactamase GES-2 E104, N170 mutant; method in brief: as §1
[4] = Activity of Beta-lactamase GES-5 E104, S170 mutant; method in brief: as §1
[5] = Activity of Beta-lactamase GES-6 K104, S170 mutant; method in brief: as §1
[6] = Activity of Beta-lactamase GES-13 K104, N170 mutant; method in brief: as §1
[7] = Ratio of Kcat to Km for Beta-lactamase GES-1 E104, G170 mutant; method in brief: as §1
[8] = Ratio of Kcat to Km for Beta-lactamase GES-7 K104, G170 mutant; method in brief: as §1
[9] = Ratio of Kcat to Km for Beta-lactamase GES-2 E104, N170 mutant; method in brief: as §1
[10] = Ratio of Kcat to Km for Beta-lactamase GES-5 E104, S170 mutant; method in brief: as §1
[11] = Ratio of Kcat to Km for Beta-lactamase GES-6 K104, S170 mutant; method in brief: as §1
[12] = Ratio of Kcat to Km for Beta-lactamase GES-13 K104, N170 mutant; method in brief: as §1
Escherichia coli [13] = test: Antimicrobial activity against Escherichia coli DH5[alpha] transformed with pAC-ges1 plasmid encoding Beta-lactamase GES-1 E104, G170 mutant in presence of clavulanic acid at compound/inhibitor ratio of 2:1 by Etest method; format: functional
Method in brief: (§2)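 E. coli DH5α host, either untransformed or carrying pACYC184-based clones of the GES variant genes. MICs of penicillin–clavulanate combinations were read by Etest following the manufacturer's recommendations, with penicillin and inhibitor at a 2:1 ratio.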

Escherichia coli [14] = test: Antimicrobial activity against Escherichia coli DH5[alpha] transformed with pAC-ges1 plasmid encoding Beta-lactamase GES-7 K104, G170 mutant in presence of clavulanic acid at compound/inhibitor ratio of 2:1 by Etest method; format: functional; method in brief: as §2
Escherichia coli [15] = test: Antimicrobial activity against Escherichia coli DH5[alpha] transformed with pAC-ges1 plasmid encoding Beta-lactamase GES-2 E104, N170 mutant in presence of clavulanic acid at compound/inhibitor ratio of 2:1 by Etest method; format: functional; method in brief: as §2
Escherichia coli [16] = test: Antimicrobial activity against Escherichia coli DH5[alpha] transformed with pAC-ges1 plasmid encoding Beta-lactamase GES-5 E104, S170 mutant in presence of clavulanic acid at compound/inhibitor ratio of 2:1; format: functional; method in brief: as §2
Escherichia coli [17] = test: Antimicrobial activity against Escherichia coli DH5[alpha] transformed with pAC-ges1 plasmid encoding Beta-lactamase GES-6 K104, S170 mutant in presence of clavulanic acid at compound/inhibitor ratio of 2:1 by Etest method; format: functional; method in brief: as §2
Escherichia coli [18] = test: Antimicrobial activity against Escherichia coli DH5[alpha] transformed with pAC-ges1 plasmid encoding Beta-lactamase GES-13 K104, N170 mutant in presence of clavulanic acid at compound/inhibitor ratio of 2:1 by Etest method; format: functional; method in brief: as §2
Escherichia coli [19] = test: Antimicrobial activity against Escherichia coli DH5[alpha] in presence of clavulanic acid at compound/inhibitor ratio of 2:1 by Etest method; format: functional; method in brief: as §2
Escherichia coli [20] = test: Antimicrobial activity against Escherichia coli DH5[alpha] transformed with pAC-ges1 plasmid encoding Beta-lactamase GES-1 E104, G170 mutant by Etest method; format: functional
Escherichia coli [21] = test: Antimicrobial activity against Escherichia coli DH5[alpha] transformed with pAC-ges1 plasmid encoding Beta-lactamase GES-7 K104, G170 mutant by Etest method; format: functional
Escherichia coli [22] = test: Antimicrobial activity against Escherichia coli DH5[alpha] transformed with pAC-ges1 plasmid encoding Beta-lactamase GES-2 E104, N170 mutant by Etest method; format: functional
Escherichia coli [23] = test: Antimicrobial activity against Escherichia coli DH5[alpha] transformed with pAC-ges1 plasmid encoding Beta-lactamase GES-6 K104, S170 mutant by Etest method; format: functional
Escherichia coli [24] = test: Antimicrobial activity against Escherichia coli DH5[alpha] transformed with pAC-ges1 plasmid encoding Beta-lactamase GES-13 K104, N170 mutant by Etest method; format: functional
Escherichia coli [25] = test: Antimicrobial activity against Escherichia coli DH5[alpha] transformed with pAC-ges1 plasmid encoding Beta-lactamase GES-5 E104, S170 mutant by Etest method; format: functional
Escherichia coli [26] = test: Antimicrobial activity against Escherichia coli DH5[alpha] by Etest method; format: functional

Compound | Km [1] | kcat [1] | Km [2] | kcat [2] | Km [4] | kcat [4] | Km [5] | kcat [5] | Km [6] | kcat [6] | kcat/Km [8] | kcat/Km [10] | kcat/Km [11] | kcat/Km [12] | MIC (Escherichia coli [20]) | MIC (Escherichia coli [21]) | MIC (Escherichia coli [22]) | MIC (Escherichia coli [23]) | MIC (Escherichia coli [24]) | MIC (Escherichia coli [25]) | also measured
CC1(C)S[C@@H]2[C@H](NC(=O)Cc3ccccc3)C(=O)N2[C@H]1C(=O)O | 120 µM | 30.5 s⁻¹ | 39 µM | 14.2 s⁻¹ | 88.9 µM | 28.6 s⁻¹ | 64.2 µM | 27.2 s⁻¹ | 139 µM | 13.5 s⁻¹ | 360000 M⁻¹ s⁻¹ | 320000 M⁻¹ s⁻¹ | 420000 M⁻¹ s⁻¹ | 100000 M⁻¹ s⁻¹ | – | – | – | – | – | – | Km [3]: 87.6 µM; kcat [3]: 5.75 s⁻¹; kcat/Km [7]: 260000 M⁻¹ s⁻¹; kcat/Km [9]: 70000 M⁻¹ s⁻¹
CC1(C)S[C@@H]2[C@H](NC(=O)[C@H](N)c3ccc(O)cc3)C(=O)N2[C@H]1C(=O)O [AMOXICILLIN] | – | – | – | – | – | – | – | – | – | – | – | – | – | – | – | – | – | – | – | – | MIC (Escherichia coli [13]): 8 µg/mL; MIC (Escherichia coli [14]): 32 µg/mL; MIC (Escherichia coli [15]): 3 µg/mL; MIC (Escherichia coli [16]): 16 µg/mL; MIC (Escherichia coli [17]): 32 µg/mL; MIC (Escherichia coli [18]): 3 µg/mL; MIC (Escherichia coli [19]): 2 µg/mL
CC1(C)S[C@@H]2[C@H](NC(=O)[C@H](N)c3ccccc3)C(=O)N2[C@H]1C(=O)O [AMPICILLIN] | – | – | – | – | – | – | – | – | – | – | – | – | – | – | > 256 µg/mL | > 256 µg/mL | > 256 µg/mL | > 256 µg/mL | > 256 µg/mL | > 256 µg/mL | –
C[C@H]1[C@H](NC(=O)/C(=N\OC(C)(C)C(=O)O)c2csc(N)n2)C(=O)N1S(=O)(=O)O [AZTREONAM] | – | – | 241 µM | 45.5 s⁻¹ | – | – | – | – | 405 µM | 35.6 s⁻¹ | 190000 M⁻¹ s⁻¹ | – | – | 90000 M⁻¹ s⁻¹ | 0.094 µg/mL (≈ 0.216 µM) | 2 µg/mL (≈ 4.59 µM) | 0.032 µg/mL (≈ 0.0735 µM) | 0.094 µg/mL (≈ 0.216 µM) | 2 µg/mL (≈ 4.59 µM) | 0.032 µg/mL (≈ 0.0735 µM) | –
CO/N=C(\C(=O)N[C@@H]1C(=O)N2C(C(=O)O)=C(COC(C)=O)CS[C@H]12)c1csc(N)n1 [CEFOTAXIME] | 152 µM | 56.8 s⁻¹ | 81.6 µM | 31.4 s⁻¹ | 133 µM | 3.55 s⁻¹ | 95.6 µM | 5.1 s⁻¹ | 63.4 µM | 69 s⁻¹ | 380000 M⁻¹ s⁻¹ | 30000 M⁻¹ s⁻¹ | 50000 M⁻¹ s⁻¹ | 1.09e+06 M⁻¹ s⁻¹ | 1 µg/mL (≈ 2.2 µM) | 1.5 µg/mL (≈ 3.29 µM) | 0.75 µg/mL (≈ 1.65 µM) | 0.125 µg/mL (≈ 0.274 µM) | 3 µg/mL (≈ 6.59 µM) | 0.125 µg/mL (≈ 0.274 µM) | Km [3]: 261 µM; kcat [3]: 37.2 s⁻¹; kcat/Km [7]: 370000 M⁻¹ s⁻¹; kcat/Km [9]: 140000 M⁻¹ s⁻¹; MIC (Escherichia coli [26]): 0.032 µg/mL (≈ 0.0703 µM)
CO[C@@]1(NC(=O)Cc2cccs2)C(=O)N2C(C(=O)O)=C(COC(N)=O)CS[C@@H]21 [CEFOXITIN] | – | – | – | – | 221 µM | 7.5 s⁻¹ | 82.3 µM | 12.1 s⁻¹ | – | – | – | 30000 M⁻¹ s⁻¹ | 150000 M⁻¹ s⁻¹ | – | 3 µg/mL (≈ 7.02 µM) | 3 µg/mL (≈ 7.02 µM) | 3 µg/mL (≈ 7.02 µM) | 48 µg/mL (≈ 112 µM) | 3 µg/mL (≈ 7.02 µM) | 16 µg/mL (≈ 37.4 µM) | MIC (Escherichia coli [26]): 2 µg/mL (≈ 4.68 µM)
